Measured values from ChEMBL document CHEMBL1150420, “A peptoid antagonist of VEGF receptor 2 recognizes a 'hotspot' in the extracellular domain distinct from the hormone-binding site” (Bioorg Med Chem, 2008).
pKd: −log10 of the molar value. Activity calls are given as the source filed them. The calls are words filed in the database; no cut-off is given here. Numbered stars: 1 amine (or outer) side, 2 acyl side, 3 side chain; on linkers, the order of the positions; unused ones are H or OH. Bridge positions count the residues as written; N and C are the ends. Square brackets hold non-standard residues; d marks the D form. Peptide text beside a SMILES is read from it. I, II: the chains in the order shown. ξ: configuration not given here. Gly(N(CH2)2(3-indolyl)) = O=C(O)CNCCc1c[nH]c2ccccc12; Gly(N-piperonyl) = O=C(O)CNCc1ccc2c(c1)OCO2; X1 = CC(c1ccccc1)N(CC(=O)[*:2])[*:1]; NFurfurylGly = O=C(O)CNCc1ccco1; NAllylGly = C=CCNCC(=O)O; Nleu = CC(C)CNCC(=O)O; Nlys = NCCCCNCC(=O)O; ξK = NCCCCC(N)C(=O)O; Ahx = NCCCCCC(=O)O; Nme = COCCNCC(=O)O; βAla = NCCC(=O)O

How the values were obtained:
[1] = target: Vascular endothelial growth factor receptor 1 (Homo sapiens) (UniProt P17948); assay: Binding affinity to human recombinant VEGFR1(1-3) N terminal domain by ELISA like binding assay
Sequence of Vascular endothelial growth factor receptor 1 (Homo sapiens) (P17948 whole entry, the tested form may be a part): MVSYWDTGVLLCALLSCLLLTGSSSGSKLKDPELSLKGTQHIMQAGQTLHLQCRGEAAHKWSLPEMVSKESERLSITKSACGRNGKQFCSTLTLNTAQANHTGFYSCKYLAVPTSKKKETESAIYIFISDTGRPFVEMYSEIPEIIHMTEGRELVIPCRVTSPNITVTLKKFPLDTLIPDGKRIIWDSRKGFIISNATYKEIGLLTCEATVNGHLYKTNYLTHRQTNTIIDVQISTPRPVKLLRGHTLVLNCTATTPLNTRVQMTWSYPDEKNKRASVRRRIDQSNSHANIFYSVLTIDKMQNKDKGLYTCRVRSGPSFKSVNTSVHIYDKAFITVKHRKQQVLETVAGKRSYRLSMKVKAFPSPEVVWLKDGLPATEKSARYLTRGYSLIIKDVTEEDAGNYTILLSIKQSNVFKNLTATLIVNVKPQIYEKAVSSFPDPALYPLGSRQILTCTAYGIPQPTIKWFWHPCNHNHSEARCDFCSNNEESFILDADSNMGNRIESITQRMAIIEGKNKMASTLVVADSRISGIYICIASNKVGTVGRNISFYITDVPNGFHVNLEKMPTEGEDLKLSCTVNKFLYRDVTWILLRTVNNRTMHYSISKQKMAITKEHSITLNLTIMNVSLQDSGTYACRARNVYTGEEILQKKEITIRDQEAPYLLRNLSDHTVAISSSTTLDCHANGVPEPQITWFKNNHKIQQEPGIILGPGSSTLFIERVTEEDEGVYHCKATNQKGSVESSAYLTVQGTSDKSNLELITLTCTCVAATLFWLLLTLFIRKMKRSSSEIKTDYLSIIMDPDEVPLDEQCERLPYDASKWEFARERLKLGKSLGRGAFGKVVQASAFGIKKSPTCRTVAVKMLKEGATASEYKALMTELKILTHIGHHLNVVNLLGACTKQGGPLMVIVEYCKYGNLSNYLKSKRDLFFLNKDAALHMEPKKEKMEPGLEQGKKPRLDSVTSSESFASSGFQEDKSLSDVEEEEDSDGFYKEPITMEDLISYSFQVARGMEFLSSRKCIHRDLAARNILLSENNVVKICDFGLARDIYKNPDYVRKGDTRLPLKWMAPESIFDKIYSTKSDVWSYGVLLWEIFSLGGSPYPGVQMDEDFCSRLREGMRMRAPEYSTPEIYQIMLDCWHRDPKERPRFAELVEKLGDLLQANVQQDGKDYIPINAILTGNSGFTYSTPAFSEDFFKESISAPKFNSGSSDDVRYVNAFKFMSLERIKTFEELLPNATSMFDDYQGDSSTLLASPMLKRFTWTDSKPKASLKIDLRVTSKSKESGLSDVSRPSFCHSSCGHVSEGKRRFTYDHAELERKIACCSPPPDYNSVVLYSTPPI
Method in brief: (§1)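 Plates coated overnight at 4 °C with recombinant human VEGFR ECD at 1 µg/mL in carbonate buffer pH 9.5, then washed and blocked. Serial dilutions of FITC-labelled peptoid in blocking buffer or TBST were added for 1 h at room temperature. After five PBS washes, retained fluorescence was read at 520 nm. KD was taken from the titration.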

[2] = target: T1, Vascular endothelial growth factor receptor 2 (Homo sapiens, UniProt P35968); assay: Displacement of GU40C-FITC form human recombinant VEGFR2 extracellular domain by ELISA like binding assay
T1 sequence (P35968 whole entry, the tested form may be a part): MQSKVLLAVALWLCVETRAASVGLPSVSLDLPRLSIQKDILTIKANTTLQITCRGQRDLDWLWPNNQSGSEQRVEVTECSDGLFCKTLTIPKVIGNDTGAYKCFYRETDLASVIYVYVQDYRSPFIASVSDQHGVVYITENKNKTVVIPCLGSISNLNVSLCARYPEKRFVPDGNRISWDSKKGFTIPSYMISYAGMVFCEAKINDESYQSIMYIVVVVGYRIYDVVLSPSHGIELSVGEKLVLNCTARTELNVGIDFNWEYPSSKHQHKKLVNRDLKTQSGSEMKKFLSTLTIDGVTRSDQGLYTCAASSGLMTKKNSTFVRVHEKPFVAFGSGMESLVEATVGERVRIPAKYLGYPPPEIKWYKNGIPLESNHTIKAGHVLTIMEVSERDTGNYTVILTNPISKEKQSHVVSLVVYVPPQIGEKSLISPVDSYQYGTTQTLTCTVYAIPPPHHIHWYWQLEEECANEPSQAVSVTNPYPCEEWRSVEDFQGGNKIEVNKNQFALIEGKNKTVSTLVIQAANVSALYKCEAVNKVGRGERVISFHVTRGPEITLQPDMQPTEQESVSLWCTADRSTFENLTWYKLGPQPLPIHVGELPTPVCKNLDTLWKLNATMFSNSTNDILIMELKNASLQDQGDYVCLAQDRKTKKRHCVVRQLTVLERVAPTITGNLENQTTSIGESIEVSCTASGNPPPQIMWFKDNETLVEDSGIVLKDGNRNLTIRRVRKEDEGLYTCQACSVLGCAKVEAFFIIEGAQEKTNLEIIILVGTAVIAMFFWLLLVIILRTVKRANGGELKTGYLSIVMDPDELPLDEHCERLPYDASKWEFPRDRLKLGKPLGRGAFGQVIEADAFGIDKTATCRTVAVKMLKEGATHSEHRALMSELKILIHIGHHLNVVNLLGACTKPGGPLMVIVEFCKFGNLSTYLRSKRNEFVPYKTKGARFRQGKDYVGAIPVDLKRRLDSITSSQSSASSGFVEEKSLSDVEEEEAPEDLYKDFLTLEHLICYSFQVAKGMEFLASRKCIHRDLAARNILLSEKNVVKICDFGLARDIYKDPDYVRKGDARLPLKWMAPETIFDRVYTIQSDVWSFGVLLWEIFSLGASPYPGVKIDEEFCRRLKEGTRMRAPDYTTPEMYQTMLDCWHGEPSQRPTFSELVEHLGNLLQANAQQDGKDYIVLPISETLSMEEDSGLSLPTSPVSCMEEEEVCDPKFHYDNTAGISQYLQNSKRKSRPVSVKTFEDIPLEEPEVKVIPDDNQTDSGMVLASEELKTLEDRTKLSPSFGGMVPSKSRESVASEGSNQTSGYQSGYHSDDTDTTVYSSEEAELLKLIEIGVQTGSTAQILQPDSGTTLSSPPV

[3] = target: T1, Vascular endothelial growth factor receptor 2; assay: Binding affinity to human recombinant VEGFR2 extracellular domain by ELISA like binding assay; method in brief: as §1
[4] = target: Vascular endothelial growth factor receptor 1 (Homo sapiens) (UniProt P17948); assay: Binding affinity to human recombinant VEGFR1 extracellular domain by ELISA like binding assay; method in brief: as §1
[5] = target: T1, Vascular endothelial growth factor receptor 2; assay: Displacement of fluorescein-labeled GU40C4 from human recombinant VEGFR2 extracellular domain by ELISA like binding assay

| SMILES | Activity [1] | Activity [2] | pKd [3] | Activity [4] | Activity [3] | Activity [5] |
| --- | --- | --- | --- | --- | --- | --- |
| CC(C)CN(CC(=O)N(CCCCN)CC(=O)N(CCCCN)CC(N)=O)C(=O)CN(CCCCN)C(=O)CN(CC(C)C)C(=O)CN(CCCCN)C(=O)CN(Cc1ccco1)C(=O)CN(CCCCN)C(=O)CNCCc1c[nH]c2ccccc12 (H-[Gly(N(CH2)2(3-indolyl))][Nlys][NFurfurylGly][Nlys][Nleu][Nlys][Nleu][Nlys][Nlys]-NH2) | Active | Active | 6.00 | Active | – | – |
| C=CCN(CC(=O)N(CCc1c[nH]c2ccccc12)CC(=O)N(CCCCN)CC(=O)N(CC(=O)N(CCCCN)CC(=O)N(CCCCN)CC(N)=O)CC(C)C)C(=O)CN(CC(C)C)C(=O)CN(CCOC)C(=O)CNCCCCN (H-[Nlys][Nme][Nleu][NAllylGly][Gly(N(CH2)2(3-indolyl))][Nlys][Nleu][Nlys][Nlys]-NH2) | Active | Active | – | Active | Active | – |
| CC(C)CN(CC(=O)N(CCCCN)CC(=O)N(CC(=O)N(CC(=O)N(CCCCN)CC(=O)N(CC(=O)N(CCCCN)CC(=O)N(CCCCN)CC(=O)NCCCCCC(=O)NCCC(=O)NC(CCCCNC(=O)CN(CCCCN)C(=O)CN(CCCCN)C(=O)CN(CC(C)C)C(=O)CN(CCCCN)C(=O)CN(Cc1ccc2c(c1)OCO2)C(=O)CN(C(=O)CN(CCCCN)C(=O)CN(CC(C)C)C(=O)CNCCCCN)C(C)c1ccccc1)C(N)=O)CC(C)C)Cc1ccc2c(c1)OCO2)C(C)c1ccccc1)C(=O)CNCCCCN (configuration not stated) (I: H-[Nlys][Nleu][Nlys][X1][Gly(N-piperonyl)][Nlys][Nleu][Nlys][Nlys][Ahx][βAla][ξK]-NH2 / II: H-[Nlys][Nleu][Nlys][X1][Gly(N-piperonyl)][Nlys][Nleu][Nlys][Nlys]; amide I:12-II:C) | – | – | – | – | Active | Active |

More lines, now with the values ahead:

| Activity [1] | Activity [2] | pKd [3] | Activity [4] | Activity [3] | Activity [5] | SMILES |
| --- | --- | --- | --- | --- | --- | --- |
| Active | Active | – | Active | Active | – | CC(C)CN(CC(=O)N(CCCCN)CC(=O)N(CCCCN)CC(N)=O)C(=O)CN(CCCCN)C(=O)CN(Cc1ccc2c(c1)OCO2)C(=O)CN(CCCCN)C(=O)CN(CC(C)C)C(=O)CN(Cc1ccc2c(c1)OCO2)C(=O)CNCCCCN (H-[Nlys][Gly(N-piperonyl)][Nleu][Nlys][Gly(N-piperonyl)][Nlys][Nleu][Nlys][Nlys]-NH2) |
| Active | Active | 6.00 | Active | – | – | CC(C)CN(CC(=O)N(CCCCN)CC(=O)N(CC(=O)N(CC(=O)N(CCCCN)CC(=O)N(CC(=O)N(CCCCN)CC(=O)N(CCCCN)CC(N)=O)CC(C)C)Cc1ccc2c(c1)OCO2)C(C)c1ccccc1)C(=O)CNCCCCN (configuration not stated) (H-[Nlys][Nleu][Nlys][X1][Gly(N-piperonyl)][Nlys][Nleu][Nlys][Nlys]-NH2) |
| Active | Active | – | Active | Active | – | C=CCN(CC(=O)N(CC(=O)N(CCCCN)CC(=O)N(CCCCN)CC(N)=O)CC(C)C)C(=O)CN(CC(C)C)C(=O)CN(Cc1ccc2c(c1)OCO2)C(=O)CN(CCc1c[nH]c2ccccc12)C(=O)CN(CCCCN)C(=O)CNCCCCN (H-[Nlys][Nlys][Gly(N(CH2)2(3-indolyl))][Gly(N-piperonyl)][Nleu][NAllylGly][Nleu][Nlys][Nlys]-NH2) |
